Results: ChEMBL document CHEMBL2346655, “Synthesis and in vitro biological evaluation of 2,6,9-trisubstituted purines targeting multiple cyclin-dependent kinases” (Eur J Med Chem, 2013)
Active and inactive are the calls of the source. No cut-off for these calls is given here.

Tests used:
HCT-116 [1] = test: Cell cycle arrest in human HCT116 cells assessed as accumulation at S phase at 0.2 uM after 24 hrs by propidium iodide staining-based flow cytometric analysis (reference value: 31.6%); assay type: functional
How it was run: (§1)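 Sub-confluent cells treated at several concentrations for 24 h, then pulsed with 10 μM BrdU for 30 min at 37 °C before harvest. Cells were PBS-washed, fixed in 70% ethanol, denatured in 2 M HCl and neutralized. Stained with fluorescein anti-BrdU and propidium iodide; DNA content read by flow cytometry with 488 nm excitation.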

HCT-116 [2] = test: Cell cycle arrest in human HCT116 cells assessed as accumulation at G1 phase at 0.2 uM after 24 hrs by propidium iodide staining-based flow cytometric analysis (reference value: 48.8%); assay type: functional; how it was run: as §1
HCT-116 [3] = test: Cell cycle arrest in human HCT116 cells assessed as accumulation at subG1 phase at 0.2 uM after 24 hrs by propidium iodide staining-based flow cytometric analysis (reference value: 1.4%); assay type: functional; how it was run: as §1
MCF7 = test: Ratio of roscovitine IC50 to compound IC50 for human MCF7 cells; assay type: functional
How it was run: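 Cytotoxicity IC50s underlying the ratio: cells treated in triplicate with three-fold compound dilutions for 72 h, then Calcein AM added and live-cell fluorescence read at 485/538 nm (ex/em).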

CDK9/cyclin T1 = CDK9/cyclin T1 (Homo sapiens, UniProt P50750); test: Inhibition of CDK9/CyclinT1 (unknown origin) using (YSPTSPS)2KK as substrate; assay type: protein-complex assay
How it was run: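 Buffer was 60 mM HEPES-NaOH pH 7.5, 3 mM MgCl2, 3 mM MnCl2, vanadate, DTT and PEG. Reactions were stopped with H3PO4 and spotted on P-81 paper, which was then washed. Radioactivity was imaged; IC50 taken from dose–response curves.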

[4] = target: Cyclin-dependent kinase 5/CDK5 activator 1 (Homo sapiens, UniProt Q00535); test: Inhibition of CDK5/P35 (unknown origin) using histone H1 as substrate; assay type: protein-complex assay
CCRF-CEM = test: Cytotoxicity against human CEM cells assessed as reduction in number of viable cells after 72 hrs by fluorescence assay; assay type: functional, cell-based
How it was run: (§2)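 Three-fold compound dilutions tested in triplicate on cultured cells for 72 h. Viable cells detected by adding Calcein AM and reading fluorescence at 485/538 nm (ex/em).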

G-361 = test: Cytotoxicity against human G361 cells assessed as reduction in number of viable cells after 72 hrs by fluorescence assay; assay type: functional, cell-based; conditions: G-361, 72 h; how it was run: as §2
HCT-116 [5] = test: Cytotoxicity against human HCT116 cells assessed as reduction in number of viable cells after 72 hrs by fluorescence assay; assay type: functional, cell-based; conditions: HCT-116, 72 h; how it was run: as §2
K562 [6] = test: Induction of apoptosis in human K562 cells assessed as change in PUMA level up to 5 uM after 24 hrs by immunoblotting analysis; assay type: functional, cell-based
How it was run: (§3)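 Cells were treated for 24 h, harvested directly into Laemmli sample buffer, and run on SDS-PAGE. Proteins were blotted to nitrocellulose, blocked, probed overnight with primary antibodies, then with peroxidase-linked secondaries. Bands were detected by ECL with a CCD camera. PCNA and tubulin served as loading references.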

HCT-116 [7] = test: Induction of apoptosis in human HCT116 cells assessed as caspase-3 activation up to 5 uM after 24 hrs by immunoblotting analysis; assay type: functional, cell-based; how it was run: as §3
[8] = target: T1, CDK9/cyclin T1 (Homo sapiens) (UniProt O60563+P50750); test: Inhibition of CDK9/CyclinT1 in human ARN8 cells assessed as increase in p53-dependent transcriptional activity at 2 uM after 24 hrs by beta-galactosidase reporter gene assay; assay type: cell-based
How it was run: (§4)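 Arn-8 human melanoma cells stably carrying p53-responsive pRGCΔfoslacZ reporter; 24 h compound exposure, then permeabilized with 0.3% Triton X-100 for 15 min. 4-Methylumbelliferon-β-D-galactopyranoside added (80 μM final); fluorescence read at 355/460 nm (ex/em) after 1 h as β-galactosidase activity.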

[9] = target: T1, CDK9/cyclin T1 (Homo sapiens); test: Inhibition of CDK9/CyclinT1 in human ARN8 cells assessed as increase in p53-dependent transcriptional activity after 24 hrs by beta-galactosidase reporter gene assay; assay type: cell-based; how it was run: as §4
[10] = target: T1, CDK9/cyclin T1 (Homo sapiens); test: Inhibition of CDK9/CyclinT1-mediated phosphorylation of RNA polymerase 2 at Ser2 in human K562 cells up to 25 uM after 24 hrs by immunoblotting analysis; assay type: cell-based
How it was run: (§5)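 Immunoblot: cells lysed by harvesting in Laemmli sample buffer, proteins run on SDS-PAGE, electroblotted to nitrocellulose, blocked, primary antibodies overnight, peroxidase-conjugated secondaries, ECL detection by CCD camera. Antibodies included anti-phospho RNA polymerase II (S2), anti-RNA polymerase II (ARNA-3), anti-p53 (DO-1), anti-p21waf1 (118), anti-PCNA.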

[11] = target: T2, Cyclin-dependent kinase 7/ cyclin H (Homo sapiens) (UniProt P51946+P50613); test: Inhibition of CDK7/CyclinH/MAT1-mediated phosphorylation of RNA polymerase 2 at Ser5 in human K562 cells up to 25 uM after 24 hrs by immunoblotting analysis; assay type: cell-based
[12] = target: T2, Cyclin-dependent kinase 7/ cyclin H (Homo sapiens); test: Inhibition of CDK7/CyclinH/MAT1-mediated phosphorylation of RNA polymerase 2 at Ser2 in human K562 cells up to 25 uM after 24 hrs by immunoblotting analysis; assay type: cell-based
How it was run: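 Treated cells were lysed in Laemmli buffer and separated by SDS-PAGE, then transferred to nitrocellulose. Blots were probed overnight with phospho-RNA polymerase II (S2) and total RNA polymerase II (clone ARNA-3) antibodies, followed by peroxidase secondaries. Signal was developed by ECL on a CCD camera.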

[13] = target: T1, CDK9/cyclin T1 (Homo sapiens); test: Inhibition of CDK9/CyclinT1-mediated phosphorylation of RNA polymerase 2 at Ser5 in human HCT116 cells up to 25 uM after 24 hrs by immunoblotting analysis; assay type: cell-based; conditions: HCT-116; how it was run: as §5
[14] = target: T1, CDK9/cyclin T1 (Homo sapiens); test: Inhibition of CDK9/CyclinT1-mediated phosphorylation of RNA polymerase 2 at Ser2 in human HCT116 cells up to 25 uM after 24 hrs by immunoblotting analysis; assay type: cell-based; conditions: HCT-116; how it was run: as §5
K562 [15] = test: Cell cycle arrest in human K562 cells assessed as accumulation at G2/M phase at 5 uM after 24 hrs by propidium iodide staining-based flow cytometric analysis (reference value: 13.8%); assay type: functional; how it was run: as §1
K562 [16] = test: Cell cycle arrest in human K562 cells assessed as accumulation at G1 phase at 1 uM after 24 hrs by propidium iodide staining-based flow cytometric analysis (reference value: 47.3%); assay type: functional; how it was run: as §1
K562 [17] = test: Cell cycle arrest in human K562 cells assessed as accumulation at G2/M phase at 0.2 uM after 24 hrs by propidium iodide staining-based flow cytometric analysis (reference value: 13.8%); assay type: functional; how it was run: as §1
HCT-116 [18] = test: Cell cycle arrest in human HCT116 cells assessed as accumulation at G2/M phase at 5 uM after 24 hrs by propidium iodide staining-based flow cytometric analysis (reference value: 19.6%); assay type: functional; how it was run: as §1
HCT-116 [19] = test: Cell cycle arrest in human HCT116 cells assessed as accumulation at S phase at 5 uM after 24 hrs by propidium iodide staining-based flow cytometric analysis (reference value: 31.6%); assay type: functional; how it was run: as §1
HCT-116 [20] = test: Cell cycle arrest in human HCT116 cells assessed as accumulation at G2/M phase at 1 uM after 24 hrs by propidium iodide staining-based flow cytometric analysis (reference value: 19.6%); assay type: functional; how it was run: as §1
HCT-116 [21] = test: Cell cycle arrest in human HCT116 cells assessed as accumulation at S phase at 1 uM after 24 hrs by propidium iodide staining-based flow cytometric analysis (reference value: 31.6%); assay type: functional; how it was run: as §1

Sequence of Cyclin-dependent kinase 5/CDK5 activator 1 (Q00535 whole entry): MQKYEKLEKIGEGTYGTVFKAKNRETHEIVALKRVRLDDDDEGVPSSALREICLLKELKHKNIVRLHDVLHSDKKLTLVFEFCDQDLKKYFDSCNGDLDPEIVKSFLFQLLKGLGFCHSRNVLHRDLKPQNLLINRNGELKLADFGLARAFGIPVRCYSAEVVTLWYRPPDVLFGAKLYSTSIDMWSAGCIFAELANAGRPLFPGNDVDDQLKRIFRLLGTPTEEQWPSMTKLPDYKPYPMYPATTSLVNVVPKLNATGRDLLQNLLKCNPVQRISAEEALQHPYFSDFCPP
Sequence of Cyclin-dependent kinase 5/CDK5 activator 1 (Q15078 whole entry, further chain): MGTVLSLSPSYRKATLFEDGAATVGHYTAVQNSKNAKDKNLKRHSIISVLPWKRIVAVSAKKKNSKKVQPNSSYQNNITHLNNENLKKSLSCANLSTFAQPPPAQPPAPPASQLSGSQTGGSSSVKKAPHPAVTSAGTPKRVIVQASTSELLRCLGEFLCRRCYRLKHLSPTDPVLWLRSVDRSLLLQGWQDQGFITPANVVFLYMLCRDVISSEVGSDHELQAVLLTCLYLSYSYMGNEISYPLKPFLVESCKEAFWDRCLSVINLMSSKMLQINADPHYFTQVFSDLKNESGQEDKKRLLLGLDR
Sequence of CDK9/cyclin T1 (O60563 whole entry): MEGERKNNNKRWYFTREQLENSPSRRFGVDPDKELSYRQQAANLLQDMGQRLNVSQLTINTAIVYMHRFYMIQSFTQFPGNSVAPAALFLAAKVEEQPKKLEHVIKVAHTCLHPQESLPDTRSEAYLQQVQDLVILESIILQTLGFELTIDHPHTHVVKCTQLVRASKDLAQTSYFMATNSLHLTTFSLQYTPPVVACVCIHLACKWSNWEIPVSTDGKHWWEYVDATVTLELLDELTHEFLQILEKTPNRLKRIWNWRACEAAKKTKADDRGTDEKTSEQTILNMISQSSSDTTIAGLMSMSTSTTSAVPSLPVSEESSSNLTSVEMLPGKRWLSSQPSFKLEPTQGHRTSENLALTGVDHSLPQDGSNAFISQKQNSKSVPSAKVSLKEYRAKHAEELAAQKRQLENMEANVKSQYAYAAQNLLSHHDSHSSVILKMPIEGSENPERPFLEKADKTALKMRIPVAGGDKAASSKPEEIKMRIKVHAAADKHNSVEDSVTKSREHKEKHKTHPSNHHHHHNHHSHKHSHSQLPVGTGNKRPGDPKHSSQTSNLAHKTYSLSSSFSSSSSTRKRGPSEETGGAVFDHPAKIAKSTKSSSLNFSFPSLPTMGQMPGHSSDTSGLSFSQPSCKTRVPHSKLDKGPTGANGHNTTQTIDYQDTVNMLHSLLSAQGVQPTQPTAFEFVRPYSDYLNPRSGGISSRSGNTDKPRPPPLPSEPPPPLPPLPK
Sequence of CDK9/cyclin T1 (P50750 whole entry): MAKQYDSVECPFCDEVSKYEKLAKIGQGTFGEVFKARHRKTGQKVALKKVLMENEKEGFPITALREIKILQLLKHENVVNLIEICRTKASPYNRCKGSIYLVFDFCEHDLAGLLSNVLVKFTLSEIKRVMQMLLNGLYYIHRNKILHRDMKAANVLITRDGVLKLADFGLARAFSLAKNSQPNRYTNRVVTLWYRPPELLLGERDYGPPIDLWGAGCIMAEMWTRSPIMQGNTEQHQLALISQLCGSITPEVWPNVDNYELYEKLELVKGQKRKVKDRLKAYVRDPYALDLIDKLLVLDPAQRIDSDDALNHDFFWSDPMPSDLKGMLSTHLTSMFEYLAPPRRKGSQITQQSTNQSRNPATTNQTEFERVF

For `CC[C@@H](Nc1nc(NCc2cc(Cl)ccc2O)c2ncn(C(C)C)c2n1)C(C)O` (mixture of isomers), the Activity (HCT-116 [1]) was 31.1%, the Activity (HCT-116 [2]) was 45.6% and the Activity (HCT-116 [3]) was 1.5%. For the same compound, the “Ratio IC50” value (MCF7) was over 9, the IC50 (CDK9/cyclin T1) was 165 nM and the IC50 [4] was 71 nM. For the same compound, the IC50 (CCRF-CEM) was 1600 nM, the IC50 (G-361) was 2300 nM and the IC50 (HCT-116 [5]) was 2000 nM. For the same compound, the Activity (K562 [6]) was “inactive”, the Activity (HCT-116 [7]) was “inactive” and the inhibition [8] was “Active”. The inhibition [9] was “Dose-dependent effect”, the inhibition [10] was “Active” and the inhibition [11] was “Active”. The inhibition [12] was “Active”, the inhibition [13] was “Active” and the inhibition [14] was “Active”. For the same compound, the Activity (K562 [15]) was 31.5%, the Activity (K562 [16]) was 31.5% and the Activity (K562 [17]) was 25.8%. It also gave an Activity (HCT-116 [18]) of 37.9%, an Activity (HCT-116 [19]) of 33.7% and an Activity (HCT-116 [20]) of 31.8%. For the same compound, the Activity (HCT-116 [21]) was 28.8%.
